Results taken from PMC4540355 (Biochemistry, 2009).
Each block holds one molecule with its values, some of them ahead of it.

Tests used:
[1] = target: fibrin monomer with both fibrinopeptides A and B cleaved (human) (UniProt P02671); assay: solid-phase binding assay with 125I-labelled protein
[2] = target: fibrinogen D100 (100 kDa) fragment (human); assay: as above
[3] = target: human fibrinogen, depleted of fibronectin and plasminogen (human) (UniProt P02671); assay: as above
[4] = target: T1, skelemin fragment (Mus musculus, UniProt Q62234); assay: Solid-phase assay: binding of [125I]skelemin to peptides coated on wells; settings: wells coated with peptide 20 μg/mL, postcoated with 1% BSA
T1 sequence (Q62234 1113-1666): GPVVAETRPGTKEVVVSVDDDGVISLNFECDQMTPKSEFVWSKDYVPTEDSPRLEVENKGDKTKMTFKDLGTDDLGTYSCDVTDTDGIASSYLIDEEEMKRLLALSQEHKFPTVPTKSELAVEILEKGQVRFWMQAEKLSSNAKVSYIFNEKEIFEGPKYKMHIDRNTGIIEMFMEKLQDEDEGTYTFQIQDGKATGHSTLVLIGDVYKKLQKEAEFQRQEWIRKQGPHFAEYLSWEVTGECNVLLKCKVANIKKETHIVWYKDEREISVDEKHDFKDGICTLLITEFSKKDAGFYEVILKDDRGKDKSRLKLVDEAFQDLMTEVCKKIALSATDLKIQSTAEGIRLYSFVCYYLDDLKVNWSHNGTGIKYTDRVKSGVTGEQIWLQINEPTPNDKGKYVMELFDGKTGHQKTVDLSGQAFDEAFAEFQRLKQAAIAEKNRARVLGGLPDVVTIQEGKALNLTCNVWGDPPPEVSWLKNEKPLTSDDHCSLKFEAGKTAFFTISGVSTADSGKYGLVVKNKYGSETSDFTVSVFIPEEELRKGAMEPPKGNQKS
How it was run: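 Mouse skelemin fragment (residues 1113–1666) made as a GST fusion, cut free with thrombin and radioiodinated. Wells coated with wild-type or mutant αIIb 989–1008 peptide at 20 μg/mL, postcoated with 1% BSA, then given various concentrations of [125I]skelemin. Bound radioactivity counted.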

[5] = target: T2, skelemin binding to αIIbβ3 (Mus musculus, UniProt Q62234); set-up: species or system human
T2 sequence (Q62234 1113-1666): T1 sequence (Q62234 1113-1666)

[6] = target: T1, skelemin fragment; assay type: binding
How it was run: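 CM5 chip carried amine-coupled skelemin fragment (~900 RU). αIIb 989–1008 peptide at 0, 10, 20, 40, 100 and 200 μM in HBS-P with 1 mM Ca2+ and 1 mM Mg2+, injected at 5 μL/min for 10 min. Signal corrected against an EDC/NHS-activated, ethanolamine-blocked blank cell. Kd from best fit to an interaction model.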

[7] = target: cellulose-bound αIIb 9-mer peptide with Arg995 substituted with Ala (human) (UniProt P08514); assay: peptide or protein array
[8] = target: cellulose-bound αIIb 9-mer peptide with Arg997 substituted with Ala (human) (UniProt P08514); assay: peptide or protein array
[9] = target: αIIb 9-mer peptides with mutations of Val990, Phe992, and Leu1000; assay: peptide or protein array
[10] = target: platelet integrin αIIbβ3 (human) (UniProt P05106); assay: solid-phase binding assay with 125I-labelled protein
[11] = tested on: αIIbβ3; assay type: binding, human; settings: integrin adsorbed on plastic without ligand
[12] = tested on: αIIbβ3; assay type: binding, human
How it was run: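 αIIbβ3 purified from human platelets on Concanavalin A-agarose. Passed at 0, 50, 100, 200 and 500 μg/mL in HBS-P with 1 mM Ca2+/Mg2+ over amine-coupled skelemin fragment (~900 RU), with a fibrinogen parallel cell (~1300 RU) checking resting state. For activation, DTT 3 mM final, 15 min at 4 °C, then extensive dialysis; activated integrin injected 5 min at 10 μL/min. Blank-cell corrected.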

Sequence of human fibrinogen, depleted of fibronectin and plasminogen (human) (P02671 36-866, chain 1 of 3): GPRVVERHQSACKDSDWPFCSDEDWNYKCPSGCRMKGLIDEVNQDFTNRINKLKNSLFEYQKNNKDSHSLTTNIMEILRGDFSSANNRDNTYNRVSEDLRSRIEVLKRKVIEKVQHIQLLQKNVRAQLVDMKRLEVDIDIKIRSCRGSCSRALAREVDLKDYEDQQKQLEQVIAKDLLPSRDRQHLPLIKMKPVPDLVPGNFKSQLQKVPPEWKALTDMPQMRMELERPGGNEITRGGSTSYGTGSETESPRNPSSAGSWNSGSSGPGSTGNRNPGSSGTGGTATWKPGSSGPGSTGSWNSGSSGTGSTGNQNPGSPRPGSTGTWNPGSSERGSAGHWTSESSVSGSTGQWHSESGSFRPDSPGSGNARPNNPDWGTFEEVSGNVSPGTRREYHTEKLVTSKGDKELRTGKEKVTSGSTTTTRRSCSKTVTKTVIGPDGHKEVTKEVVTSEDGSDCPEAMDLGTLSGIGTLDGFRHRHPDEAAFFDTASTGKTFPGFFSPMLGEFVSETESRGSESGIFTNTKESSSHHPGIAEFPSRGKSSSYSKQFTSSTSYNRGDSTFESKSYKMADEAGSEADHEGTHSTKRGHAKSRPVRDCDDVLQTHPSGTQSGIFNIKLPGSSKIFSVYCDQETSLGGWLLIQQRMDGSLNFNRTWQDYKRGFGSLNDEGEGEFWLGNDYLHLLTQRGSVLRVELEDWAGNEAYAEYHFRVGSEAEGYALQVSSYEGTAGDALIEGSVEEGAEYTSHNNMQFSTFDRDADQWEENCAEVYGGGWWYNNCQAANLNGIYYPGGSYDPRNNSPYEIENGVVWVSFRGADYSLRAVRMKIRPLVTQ
Sequence of human fibrinogen, depleted of fibronectin and plasminogen (human) (P02675 45-491, chain 2 of 3, further chain): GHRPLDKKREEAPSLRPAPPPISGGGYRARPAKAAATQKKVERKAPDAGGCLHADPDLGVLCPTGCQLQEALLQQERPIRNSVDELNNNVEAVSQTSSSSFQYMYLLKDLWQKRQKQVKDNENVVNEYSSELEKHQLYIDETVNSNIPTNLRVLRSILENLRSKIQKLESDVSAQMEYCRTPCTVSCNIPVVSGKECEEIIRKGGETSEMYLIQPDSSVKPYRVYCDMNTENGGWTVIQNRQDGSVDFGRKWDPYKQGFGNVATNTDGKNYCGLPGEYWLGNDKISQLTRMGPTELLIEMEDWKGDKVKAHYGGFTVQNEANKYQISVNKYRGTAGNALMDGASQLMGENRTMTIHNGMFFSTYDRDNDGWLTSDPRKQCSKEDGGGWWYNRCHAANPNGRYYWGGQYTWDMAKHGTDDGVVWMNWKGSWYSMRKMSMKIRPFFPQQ
Sequence of human fibrinogen, depleted of fibronectin and plasminogen (human) (P02679 27-453, chain 3 of 3, further chain): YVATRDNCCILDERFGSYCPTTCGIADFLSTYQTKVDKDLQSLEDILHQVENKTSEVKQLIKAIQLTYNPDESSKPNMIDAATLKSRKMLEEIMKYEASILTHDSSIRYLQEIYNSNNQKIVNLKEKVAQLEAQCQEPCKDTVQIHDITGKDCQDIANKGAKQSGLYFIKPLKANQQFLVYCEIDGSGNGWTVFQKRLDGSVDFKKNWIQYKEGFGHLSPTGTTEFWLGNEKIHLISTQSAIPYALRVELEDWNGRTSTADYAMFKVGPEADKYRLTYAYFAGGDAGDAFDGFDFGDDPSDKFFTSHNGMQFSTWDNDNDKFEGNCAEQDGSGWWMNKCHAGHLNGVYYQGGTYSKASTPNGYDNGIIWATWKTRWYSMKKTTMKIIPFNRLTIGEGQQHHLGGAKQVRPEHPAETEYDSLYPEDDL
Sequence of fibrin monomer with both fibrinopeptides A and B cleaved (human) (P02671 36-866, chain 1 of 3): as the sequence (P02671 36-866, chain 1 of 3) above
Sequence of fibrin monomer with both fibrinopeptides A and B cleaved (human) (P02675 45-491, chain 2 of 3, further chain): as the sequence (P02675 45-491, chain 2 of 3, further chain) above
Sequence of fibrin monomer with both fibrinopeptides A and B cleaved (human) (P02679 27-453, chain 3 of 3, further chain): as the sequence (P02679 27-453, chain 3 of 3, further chain) above

Molecule: platelet integrin αIIbβ3 (from UniProt P05106 27-788) (complex)
amount of αIIbβ3 bound [1]: 76 ng
amount of αIIbβ3 bound [2]: 76 ng
amount of αIIbβ3 bound [3]: 76 ng

Molecule: KVGFFKANAPALEEDDEEGE [mutant αIIb peptide]
Inhibition of skelemin binding to αIIbβ3 prebound to ligands ([5]; mutant peptide): did not inhibit
Binding to skelemin coupled to the chip (SPR) [6]: did not bind
Binding of [125I]skelemin to immobilized peptide [4]: lost the ability to bind

B1: recombinant fragment spanning immunoglobulin C2-like motifs 3–7 of mouse skelemin (domain or fragment)
chain: T1 sequence (Q62234 1113-1666)
modifications: 125I label (IODO-GEN) where used as [125I]skelemin
reduction of binding against the wild-type peptide [7]: 70%
reduction of binding against the wild-type peptide [8]: 70%
reduction of binding against the wild-type peptide [9]: 40 to 50%
Kd, high-affinity class of binding sites [10]: 123 nM
Kd, low-affinity class of binding sites [10]: 1100 nM
N, high-affinity interaction (skelemin to receptor) (skelemin per receptor) [10]: 1
N, low-affinity interaction (skelemin to receptor) (skelemin per receptor) [10]: 0.33

Now from value to molecule, other results behind:

Binding of [125I]skelemin to immobilized peptide [4]: reduced level of skelemin binding
Molecule: GY^715 WALLITIADRKEFAKF^730 [β3 mutant 1]

Overall activity relative to the wild-type counterpart ([5]; skelemin binding and inhibition): residual activity
Binding of [125I]skelemin to immobilized peptide [4]: still further loss
Molecule: GY^715 WALLITIADAKEFAKF^730 [β3 mutant 2]

Skelemin binding to αIIbβ3 immobilized directly on plastic [11]: small amount
Binding of DTT-treated soluble αIIbβ3 to immobilized skelemin fragment ([12]; αIIbβ3 activated with 3 mM DTT 15 min at 4 °C, 0-500 μg/mL): did not bind
B2: skelemin fragment: recombinant fragment spanning immunoglobulin C2-like motifs 3–7 of mouse skelemin, residues 1113–1666 (protein)
chain: T1 sequence (Q62234 1113-1666)
modifications: 125I label (IODO-GEN) where used as [125I]skelemin; left off: GST, end not stated, cleaved
Interaction of resting soluble αIIbβ3 with immobilized skelemin fragment ([12]; resting integrin, various concentrations): No interaction was detected
